Calls of active or inactive are those of the source. No cut-off for these calls is given here.
Tests used:
[1] = Half life in human plasma; type: ADME
MDA-MB-231 = assay: Cytotoxicity against human MDA-MB-231 cells assessed as reduction in cell viability at 10 uM after 24 hrs by MTT assay; type: cell-based; conditions: mda-mb-231, 24 h
Summary of the method: (§1)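 MTT-type viability assay: cells seeded at 3000/well, grown 24 h at 37 °C, then exposed to compound for 24 h at 37 °C. CellTiter 96AQ reagent added for 2 h, absorbance read at 490 nm; compared with vehicle control.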

[2] = molecular target: C-X-C chemokine receptor type 4 (Homo sapiens) (UniProt P61073); assay: Inhibition of CXCR4 in human MDA-MB-231 cells assessed as decrease in CXCL12-induced p44 phosphorylation at 0.1 nM by Western blot analysis; type: functional, cell-based
[3] = molecular target: C-X-C chemokine receptor type 4 (Homo sapiens) (UniProt P61073); assay: Potency index, ratio of AMD3100 EC to compound EC for inhibition of biotinylated TN14003 binding to CXCR4 in human MDA-MB-231 cells; type: functional, cell-based
[4] = molecular target: C-X-C chemokine receptor type 4 (Homo sapiens) (UniProt P61073); assay: Inhibition of CXCR4 in human MDA-MB-231 cells assessed as decrease in CXCL12-induced Akt phosphorylation by Western blot analysis; type: functional, cell-based
Mus musculus [5] = assay: Antiinflammatory activity in mouse assessed as inhibition of xylene-induced thickness of ear at 10 mg/kg, ip treated after 30 mins xylene administration measured after 2 hrs; type: functional, organism-based
MCF-10A = assay: Cytotoxicity against human MCF10A cells assessed as reduction in cell viability at 10 uM after 24 hrs by MTT assay; type: cell-based; summary of the method: as §1
[6] = Half life in nude mouse plasma at 30 mg/kg, iv administered as single dose by HPLC analysis; type: ADME, organism-based
Summary of the method: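 Nude mice (~20 g), anaesthetized with ketamine (90 mg/kg)/xylazine (4.5 mg/kg), given single 30 mg/kg i.v. dose in 10% DMSO/90% of 45% hydroxypropyl-β-cyclodextrin in PBS. Orbital sinus blood at 0, 5, 20, 50 min; centrifuged 13000 g, 4 °C, filtered (10000 NMWL). Filtrate HPLC on C18, acetonitrile–water (0.1% TFA) 50:50, 254 nm; half-life from peak areas.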

Mus musculus [7] = assay: Antiinflammatory activity in mouse assessed as inhibition of xylene-induced ear edema at 10 mg/kg, ip treated after 30 mins xylene administration measured after 2 hrs relative to control; type: functional
Summary of the method: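 Xylene (30 µL total, inner and outer surfaces) applied to right ear, saline to left ear; 5 mice per group. 30 min later, 10 mg/kg i.p. in 10% DMSO/90% of 45% hydroxypropyl-β-cyclodextrin in PBS; vehicle-injected controls. Sacrificed 2 h later; 7 mm ear plugs from both ears weighed, weight difference = edema; suppression % versus control group.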

Mus musculus [8] = assay: Antiinflammatory activity in mouse assessed as inhibition of xylene-induced swollen volume of ear at 10 mg/kg, ip treated after 30 mins xylene administration measured after 2 hrs; type: functional, organism-based
[9] = molecular target: C-X-C chemokine receptor type 4 (Homo sapiens) (UniProt P61073); assay: Inhibition of biotinylated TN14003 binding to CXCR4 in human MDA-MB-231 cells preincubated for 10 mins followed by TN14003 addition measured after 30 mins by rhodamine dye-based microscopic analysis; type: cell-based
Summary of the method: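 MDA-MB-231 cells (2×10^4, seeded two days before) exposed to compound at 1, 10, 100 or 1000 nM for 10 min at room temperature, fixed in ice-cold 4% paraformaldehyde, rehydrated in PBS, then 0.05 µg/mL biotinylated TN14003 for 30 min, streptavidin-rhodamine (1:150) 30 min. Fluorescence microscopy; EC = lowest concentration with significant reduction in rhodamine signal versus untreated.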

[10] = molecular target: C-X-C chemokine receptor type 4 (Homo sapiens) (UniProt P61073); assay: Inhibition of CXCR4 in human MDA-MB-231 cells assessed as decrease in CXCL12-dependent cell invasion at 100 nM after 22 hrs by hematoxylin and eosin staining based matrigel assay relative to control; type: functional
Summary of the method: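 Matrigel invasion chamber. MDA-MB-231 cells pretreated with compound (100 nM) before seeding in top chamber; 200 ng/mL CXCL12α in serum-free medium in bottom chamber as chemoattractant. 22 h in humidified incubator; non-invading cells swabbed off, invaded cells fixed in methanol, H&E stained and counted; inhibition relative to untreated invasion.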

Chain of C-X-C chemokine receptor type 4 (Homo sapiens) (P61073 whole entry): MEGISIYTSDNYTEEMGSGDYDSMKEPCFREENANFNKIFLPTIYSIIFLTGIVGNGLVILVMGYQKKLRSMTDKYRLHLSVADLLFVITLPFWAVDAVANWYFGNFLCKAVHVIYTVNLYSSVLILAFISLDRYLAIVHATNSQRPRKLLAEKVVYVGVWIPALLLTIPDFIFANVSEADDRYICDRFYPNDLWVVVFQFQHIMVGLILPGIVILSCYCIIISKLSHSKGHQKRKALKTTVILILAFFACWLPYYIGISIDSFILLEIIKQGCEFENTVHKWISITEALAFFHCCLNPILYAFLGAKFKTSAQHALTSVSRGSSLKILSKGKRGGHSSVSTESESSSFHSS

O=C(NCc1ccc(CNS(=O)(=O)c2ccccc2)cc1)c1ccc(CNc2ncccn2)cc1
half-life [1]: 2.5 h
Activity (MDA-MB-231): Non-Toxic
inhibition [2]: Active
Ratio [3]: 1000
inhibition [4]: Dose-dependent effect
inhibition (Mus musculus [5]): Active
Activity (MCF-10A): Non-Toxic
half-life [6]: 0.333 h
inhibition in vivo at 10 mg/kg (Mus musculus [7]): 67%
inhibition (Mus musculus [8]): Active
EC [9]: 1 nM

O=C(NCc1ccc(CNS(=O)(=O)c2ccc(F)cc2)cc1)c1ccc(CNc2ncccn2)cc1
EC [9]: > 1000 nM

Cc1ccccc1S(=O)(=O)NCc1ccc(CNC(=O)c2ccc(CNc3ncccn3)cc2)cc1
Ratio [3]: 100
EC [9]: 10 nM

O=C(NCc1ccc(CNS(=O)(=O)c2cccnc2)cc1)c1ccc(CNc2ncccn2)cc1
EC [9]: > 1000 nM

O=C(NCc1ccc(CNS(=O)(=O)c2cccc(C(F)(F)F)c2)cc1)c1ccc(CNc2ncccn2)cc1
EC [9]: 1000 nM

O=C(NCc1ccc(CNS(=O)(=O)c2cccc(F)c2)cc1)c1ccc(CNc2ncccn2)cc1
EC [9]: 1000 nM

O=C(NCc1ccc(CNS(=O)(=O)c2ccc(F)c(F)c2)cc1)c1ccc(CNc2ncccn2)cc1
inhibition (Mus musculus [7]): inactive
EC [9]: 100 nM

O=C(NCc1ccc(CNS(=O)(=O)c2cccc3ccccc23)cc1)c1ccc(CNc2ncccn2)cc1
EC [9]: 1000 nM

O=C(NCc1ccc(CNS(=O)(=O)c2ccccc2Cl)cc1)c1ccc(CNc2ncccn2)cc1
EC [9]: 1000 nM

O=C(NCc1ccc(CNS(=O)(=O)c2cccc(Cl)c2)cc1)c1ccc(CNc2ncccn2)cc1
inhibition [10]: 88%
Ratio [3]: 1000
inhibition (Mus musculus [7]): inactive
EC [9]: 1 nM

Cc1ccc(S(=O)(=O)NCc2ccc(CNC(=O)c3ccc(CNc4ncccn4)cc3)cc2)cc1
inhibition [10]: 87%
inhibition in vivo at 10 mg/kg (Mus musculus [7]): 37%
EC [9]: 100 nM

O=C(NCc1ccc(CNS(=O)(=O)c2ccc3c(c2)CCO3)cc1)c1ccc(CNc2ncccn2)cc1
EC [9]: 1000 nM

O=C(NCc1ccc(CNS(=O)(=O)c2ccc(Cl)cc2)cc1)c1ccc(CNc2ncccn2)cc1
inhibition in vivo at 10 mg/kg (Mus musculus [7]): 30%
EC [9]: 100 nM

O=C(NCc1ccc(CNS(=O)(=O)c2ccccc2F)cc1)c1ccc(CNc2ncccn2)cc1
EC [9]: 1000 nM

O=C(NCc1ccc(CNS(=O)(=O)c2ccc(-c3ccc(F)cc3)cc2)cc1)c1ccc(CNc2ncccn2)cc1
EC [9]: 1000 nM

O=C(NCc1ccc(CNS(=O)(=O)c2ccc([N+](=O)[O-])cc2)cc1)c1ccc(CNc2ncccn2)cc1
EC [9]: 1000 nM

Cc1cccc(S(=O)(=O)NCc2ccc(CNC(=O)c3ccc(CNc4ncccn4)cc3)cc2)c1
EC [9]: 100 nM

Reference: ChEMBL document CHEMBL4196077, “Anti-inflammatory hybrids of secondary amines and amide-sulfamide derivatives” (Eur J Med Chem, 2018)
